# How the values were obtained:
# Conditions in all cases: stereoisomer not certain
# [1] = target: T1, OR51I2 (Homo sapiens) (UniProt Q9H344)
# T1 sequence (whole entry): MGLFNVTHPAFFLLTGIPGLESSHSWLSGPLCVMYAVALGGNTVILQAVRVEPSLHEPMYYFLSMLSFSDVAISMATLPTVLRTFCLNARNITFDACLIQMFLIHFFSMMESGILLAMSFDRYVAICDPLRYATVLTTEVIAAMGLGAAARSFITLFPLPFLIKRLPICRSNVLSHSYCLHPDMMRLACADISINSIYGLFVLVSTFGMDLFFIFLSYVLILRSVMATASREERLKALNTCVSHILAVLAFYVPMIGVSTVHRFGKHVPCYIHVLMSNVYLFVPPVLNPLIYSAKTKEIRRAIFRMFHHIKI
# Procedure, shortened: (§1)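 Transient luciferase assays in mammalian cell lines were common, though methods varied by source. The values come from published papers and their supplementary material, with extra details from the original authors when needed. Responsive refers to a measured signal the original authors judged statistically different from baseline, and non-responsive (inactive) to the remainder.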
# [2] = target: T2, OR51J1 (Homo sapiens) (UniProt Q9H342)
# T2 sequence (whole entry): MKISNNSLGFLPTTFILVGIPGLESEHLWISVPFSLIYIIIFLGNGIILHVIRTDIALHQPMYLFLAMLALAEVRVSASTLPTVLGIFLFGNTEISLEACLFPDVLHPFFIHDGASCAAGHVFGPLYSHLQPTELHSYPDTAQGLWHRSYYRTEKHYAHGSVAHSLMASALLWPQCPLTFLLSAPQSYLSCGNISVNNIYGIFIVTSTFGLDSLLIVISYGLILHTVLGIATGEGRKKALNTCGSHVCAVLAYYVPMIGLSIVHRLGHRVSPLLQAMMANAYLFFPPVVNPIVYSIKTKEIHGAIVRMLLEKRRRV
# Procedure, shortened: as §1
# [3] = target: T3, OR51L1 (Homo sapiens) (UniProt Q8NGJ5)
# T3 sequence (whole entry): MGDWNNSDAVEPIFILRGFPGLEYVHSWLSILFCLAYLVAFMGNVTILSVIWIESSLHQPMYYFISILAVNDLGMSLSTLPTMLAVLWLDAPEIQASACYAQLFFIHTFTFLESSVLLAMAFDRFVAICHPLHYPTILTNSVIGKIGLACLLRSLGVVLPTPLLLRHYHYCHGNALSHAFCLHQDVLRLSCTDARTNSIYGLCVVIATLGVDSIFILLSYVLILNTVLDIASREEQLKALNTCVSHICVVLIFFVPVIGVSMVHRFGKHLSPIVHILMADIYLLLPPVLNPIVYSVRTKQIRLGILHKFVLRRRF
# Procedure, shortened: as §1
# [4] = target: T4, OR51M1 (Homo sapiens) (UniProt Q9H341)
# T4 sequence (whole entry): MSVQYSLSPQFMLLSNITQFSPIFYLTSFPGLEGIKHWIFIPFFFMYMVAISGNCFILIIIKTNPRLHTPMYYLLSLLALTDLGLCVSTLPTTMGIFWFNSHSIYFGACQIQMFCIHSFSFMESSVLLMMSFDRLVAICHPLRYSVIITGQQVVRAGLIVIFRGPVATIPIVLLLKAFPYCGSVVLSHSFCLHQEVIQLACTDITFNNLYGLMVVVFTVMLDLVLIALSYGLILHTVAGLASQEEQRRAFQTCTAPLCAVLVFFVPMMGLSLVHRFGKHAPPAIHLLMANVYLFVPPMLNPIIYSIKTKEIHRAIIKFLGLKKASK
# Procedure, shortened: as §1
# [5] = target: T5, OR51Q1 (Homo sapiens) (UniProt Q8NH59)
# T5 sequence (whole entry): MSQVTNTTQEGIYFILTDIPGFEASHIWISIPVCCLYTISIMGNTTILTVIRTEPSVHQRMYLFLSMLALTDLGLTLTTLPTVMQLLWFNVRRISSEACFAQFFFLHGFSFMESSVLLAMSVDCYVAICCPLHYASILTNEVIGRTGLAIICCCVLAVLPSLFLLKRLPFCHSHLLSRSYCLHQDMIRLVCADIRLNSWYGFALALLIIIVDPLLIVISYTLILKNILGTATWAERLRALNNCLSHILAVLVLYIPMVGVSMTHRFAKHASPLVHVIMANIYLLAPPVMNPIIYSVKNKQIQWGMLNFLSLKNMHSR
# Procedure, shortened: as §1
# [6] = target: T6, OR51S1 (Homo sapiens) (UniProt Q8NGJ8)
# T6 sequence (whole entry): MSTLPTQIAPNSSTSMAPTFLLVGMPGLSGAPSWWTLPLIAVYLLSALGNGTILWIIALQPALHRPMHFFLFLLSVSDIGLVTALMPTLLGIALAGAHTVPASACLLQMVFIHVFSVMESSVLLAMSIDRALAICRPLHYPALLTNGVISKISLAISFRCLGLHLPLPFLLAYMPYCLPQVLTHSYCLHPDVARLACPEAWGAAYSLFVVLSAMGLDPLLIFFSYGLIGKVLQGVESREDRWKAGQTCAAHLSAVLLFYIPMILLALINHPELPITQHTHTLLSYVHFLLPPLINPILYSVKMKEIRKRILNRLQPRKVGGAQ
# Procedure, shortened: as §1
# [7] = target: T7, OR51V1 (Homo sapiens) (UniProt Q9H2C8)
# T7 sequence (whole entry): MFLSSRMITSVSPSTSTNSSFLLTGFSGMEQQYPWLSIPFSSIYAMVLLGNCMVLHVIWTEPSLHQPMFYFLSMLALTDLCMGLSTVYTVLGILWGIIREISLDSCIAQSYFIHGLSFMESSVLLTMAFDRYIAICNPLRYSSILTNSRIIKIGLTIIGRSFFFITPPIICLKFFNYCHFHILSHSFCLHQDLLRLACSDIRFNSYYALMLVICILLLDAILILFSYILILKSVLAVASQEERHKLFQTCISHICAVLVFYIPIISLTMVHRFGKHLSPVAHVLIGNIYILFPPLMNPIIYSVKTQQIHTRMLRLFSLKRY
# Procedure, shortened: as §1
# [8] = target: T8, OR52A1 (Homo sapiens) (UniProt Q9UKL2)
# T8 sequence (whole entry): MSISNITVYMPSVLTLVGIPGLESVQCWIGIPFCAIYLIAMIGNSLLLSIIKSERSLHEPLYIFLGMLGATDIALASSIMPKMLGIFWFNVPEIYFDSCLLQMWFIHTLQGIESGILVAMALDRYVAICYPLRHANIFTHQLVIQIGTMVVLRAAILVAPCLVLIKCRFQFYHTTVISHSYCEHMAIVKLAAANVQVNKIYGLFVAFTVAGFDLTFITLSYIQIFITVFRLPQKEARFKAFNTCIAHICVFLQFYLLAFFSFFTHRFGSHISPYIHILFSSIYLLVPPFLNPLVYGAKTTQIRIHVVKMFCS
# Procedure, shortened: as §1
# [9] = target: T9, OR52A5 (Homo sapiens) (UniProt Q9H2C5)
# T9 sequence (whole entry): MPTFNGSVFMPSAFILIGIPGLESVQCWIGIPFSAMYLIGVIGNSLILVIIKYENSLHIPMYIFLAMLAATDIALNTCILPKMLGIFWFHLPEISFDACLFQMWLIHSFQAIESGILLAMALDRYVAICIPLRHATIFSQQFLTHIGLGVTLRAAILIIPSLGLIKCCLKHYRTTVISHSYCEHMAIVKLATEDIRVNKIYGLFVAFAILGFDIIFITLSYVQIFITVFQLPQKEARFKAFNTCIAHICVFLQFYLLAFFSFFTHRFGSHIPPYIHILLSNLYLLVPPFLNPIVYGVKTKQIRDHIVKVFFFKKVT
# Procedure, shortened: as §1
# [10] = target: T10, OR52B2 (Homo sapiens) (UniProt Q96RD2)
# T10 sequence (whole entry): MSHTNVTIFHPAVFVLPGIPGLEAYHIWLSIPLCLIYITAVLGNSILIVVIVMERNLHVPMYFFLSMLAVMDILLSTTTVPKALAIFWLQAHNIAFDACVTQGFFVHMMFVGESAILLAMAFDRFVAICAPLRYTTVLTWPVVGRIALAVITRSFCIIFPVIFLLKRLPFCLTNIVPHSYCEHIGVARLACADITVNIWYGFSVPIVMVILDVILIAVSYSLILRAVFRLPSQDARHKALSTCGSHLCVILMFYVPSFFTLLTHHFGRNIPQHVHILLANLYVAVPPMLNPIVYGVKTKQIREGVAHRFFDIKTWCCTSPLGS
# Procedure, shortened: as §1
# [11] = target: T11, OR52B4 (Homo sapiens) (UniProt Q8NGK2)
# T11 sequence (whole entry): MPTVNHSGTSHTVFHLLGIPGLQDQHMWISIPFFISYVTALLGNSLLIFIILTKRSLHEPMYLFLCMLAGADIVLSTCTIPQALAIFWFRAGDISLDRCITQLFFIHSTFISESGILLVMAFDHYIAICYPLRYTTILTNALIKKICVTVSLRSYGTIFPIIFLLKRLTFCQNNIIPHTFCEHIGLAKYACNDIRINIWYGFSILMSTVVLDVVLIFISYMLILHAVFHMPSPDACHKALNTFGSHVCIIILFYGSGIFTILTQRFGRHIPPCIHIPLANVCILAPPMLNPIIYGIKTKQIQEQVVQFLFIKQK
# Procedure, shortened: as §1
# [12] = target: T12, OR52B6 (Homo sapiens) (UniProt Q8NGF0)
# T12 sequence (whole entry): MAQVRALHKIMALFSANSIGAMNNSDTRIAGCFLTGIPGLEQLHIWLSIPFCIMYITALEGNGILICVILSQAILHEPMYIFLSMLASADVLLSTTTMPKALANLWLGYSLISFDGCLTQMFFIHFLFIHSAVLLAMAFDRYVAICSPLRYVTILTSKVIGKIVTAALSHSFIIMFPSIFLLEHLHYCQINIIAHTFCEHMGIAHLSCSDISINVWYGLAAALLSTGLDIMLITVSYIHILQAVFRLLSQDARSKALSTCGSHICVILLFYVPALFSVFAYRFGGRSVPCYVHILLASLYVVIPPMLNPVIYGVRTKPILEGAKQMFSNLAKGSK
# Procedure, shortened: as §1
# [13] = target: T13, OR52D1 (Homo sapiens) (UniProt Q9H346)
# T13 sequence (whole entry): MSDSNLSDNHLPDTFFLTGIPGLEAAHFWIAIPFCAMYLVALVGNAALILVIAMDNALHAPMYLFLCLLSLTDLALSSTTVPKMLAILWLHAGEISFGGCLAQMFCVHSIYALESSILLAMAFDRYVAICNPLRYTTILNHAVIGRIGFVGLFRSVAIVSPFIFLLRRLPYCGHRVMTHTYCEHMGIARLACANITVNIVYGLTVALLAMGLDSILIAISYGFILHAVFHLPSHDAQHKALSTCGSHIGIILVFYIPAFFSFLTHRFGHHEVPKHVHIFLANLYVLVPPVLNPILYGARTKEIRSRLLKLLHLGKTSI
# Procedure, shortened: as §1
# [14] = target: OR52E1 (Homo sapiens) (UniProt Q8NGJ3)
# Sequence of OR52E1 (Homo sapiens) (Q8NGJ3 whole entry): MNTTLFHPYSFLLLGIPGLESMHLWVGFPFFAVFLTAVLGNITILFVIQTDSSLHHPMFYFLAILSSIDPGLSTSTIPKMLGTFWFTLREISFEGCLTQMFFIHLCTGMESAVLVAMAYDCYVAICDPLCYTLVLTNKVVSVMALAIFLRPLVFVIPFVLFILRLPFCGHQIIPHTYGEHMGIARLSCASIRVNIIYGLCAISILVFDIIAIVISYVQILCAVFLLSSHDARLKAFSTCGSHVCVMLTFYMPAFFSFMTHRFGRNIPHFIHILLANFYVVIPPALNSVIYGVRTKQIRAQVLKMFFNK
# Procedure, shortened: as §1
# [15] = target: OR52E2 (Homo sapiens) (UniProt Q8NGJ4)
# Sequence of OR52E2 (Homo sapiens) (Q8NGJ4 whole entry): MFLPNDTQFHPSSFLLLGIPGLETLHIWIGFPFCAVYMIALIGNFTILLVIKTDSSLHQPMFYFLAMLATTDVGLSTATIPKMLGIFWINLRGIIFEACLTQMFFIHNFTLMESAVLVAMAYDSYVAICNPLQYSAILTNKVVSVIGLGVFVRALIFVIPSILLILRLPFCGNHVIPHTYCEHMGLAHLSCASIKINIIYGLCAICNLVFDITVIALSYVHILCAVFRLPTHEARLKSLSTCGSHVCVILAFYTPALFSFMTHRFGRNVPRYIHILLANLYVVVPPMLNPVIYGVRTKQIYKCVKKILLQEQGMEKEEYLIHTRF
# Procedure, shortened: as §1
# [16] = target: OR52E4 (Homo sapiens) (UniProt Q8NGH9)
# Sequence of OR52E4 (Homo sapiens) (Q8NGH9 whole entry): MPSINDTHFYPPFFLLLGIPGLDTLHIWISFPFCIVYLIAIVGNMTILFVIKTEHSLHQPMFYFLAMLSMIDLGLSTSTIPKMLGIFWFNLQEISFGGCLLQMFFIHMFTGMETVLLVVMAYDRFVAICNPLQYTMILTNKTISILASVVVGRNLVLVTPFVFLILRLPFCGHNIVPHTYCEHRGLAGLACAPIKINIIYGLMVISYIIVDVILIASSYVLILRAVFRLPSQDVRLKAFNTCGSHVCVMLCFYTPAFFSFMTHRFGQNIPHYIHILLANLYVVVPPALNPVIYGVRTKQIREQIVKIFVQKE
# Procedure, shortened: as §1
# [17] = target: OR52E6 (Homo sapiens) (UniProt Q96RD3)
# Sequence of OR52E6 (Homo sapiens) (Q96RD3 whole entry): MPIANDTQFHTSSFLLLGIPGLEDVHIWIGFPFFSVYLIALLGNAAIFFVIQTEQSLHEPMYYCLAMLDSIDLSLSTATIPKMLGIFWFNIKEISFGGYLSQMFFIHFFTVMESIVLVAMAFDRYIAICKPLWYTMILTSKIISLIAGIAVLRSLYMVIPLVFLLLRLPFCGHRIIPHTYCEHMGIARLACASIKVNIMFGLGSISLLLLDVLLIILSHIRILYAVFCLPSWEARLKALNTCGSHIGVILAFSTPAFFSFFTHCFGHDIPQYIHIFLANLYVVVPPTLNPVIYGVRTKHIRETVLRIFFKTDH
# Procedure, shortened: as §1
# [18] = target: T14, OR51T1 (Homo sapiens) (UniProt Q8NGJ9)
# T14 sequence (whole entry): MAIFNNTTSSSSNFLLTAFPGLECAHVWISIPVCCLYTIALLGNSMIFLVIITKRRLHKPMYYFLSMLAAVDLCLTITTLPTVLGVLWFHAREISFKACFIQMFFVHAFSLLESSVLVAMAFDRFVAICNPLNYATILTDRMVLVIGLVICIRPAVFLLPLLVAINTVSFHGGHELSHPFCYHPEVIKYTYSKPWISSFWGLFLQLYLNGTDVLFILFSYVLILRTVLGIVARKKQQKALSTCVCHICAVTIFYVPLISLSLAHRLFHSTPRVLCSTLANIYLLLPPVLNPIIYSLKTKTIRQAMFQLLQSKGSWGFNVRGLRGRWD
# Procedure, shortened: as §1
# [19] = target: T15, OR52A4P (Homo sapiens) (UniProt A6NMU1)
# T15 sequence (whole entry): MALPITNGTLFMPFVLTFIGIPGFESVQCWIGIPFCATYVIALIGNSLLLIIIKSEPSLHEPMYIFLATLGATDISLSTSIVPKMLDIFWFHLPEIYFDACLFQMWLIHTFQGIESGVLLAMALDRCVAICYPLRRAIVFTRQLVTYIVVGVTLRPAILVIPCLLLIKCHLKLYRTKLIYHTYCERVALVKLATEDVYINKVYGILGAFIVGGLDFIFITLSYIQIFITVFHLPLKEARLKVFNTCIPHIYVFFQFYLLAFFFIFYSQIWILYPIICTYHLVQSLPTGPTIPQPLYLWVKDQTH
# Procedure, shortened: as §1
# [20] = target: OR52E5 (Homo sapiens) (UniProt Q8NH55)
# Sequence of OR52E5 (Homo sapiens) (Q8NH55 whole entry): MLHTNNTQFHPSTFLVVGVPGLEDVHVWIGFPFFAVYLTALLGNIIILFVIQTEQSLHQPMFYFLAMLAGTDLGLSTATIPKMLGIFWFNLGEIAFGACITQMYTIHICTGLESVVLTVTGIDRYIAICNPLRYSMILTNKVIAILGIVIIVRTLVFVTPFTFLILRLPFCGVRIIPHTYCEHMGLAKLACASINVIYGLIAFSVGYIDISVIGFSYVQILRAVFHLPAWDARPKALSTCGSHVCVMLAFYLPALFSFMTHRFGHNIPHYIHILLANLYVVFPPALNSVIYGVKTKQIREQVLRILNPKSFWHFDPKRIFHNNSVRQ
# Procedure, shortened: as §1
# 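Further: active if original authors judged signal statistically different from baseline.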
compound,measurement,setting,value
CCC1OC(C)=C(O)C1=O (stereo unspecified),odorant receptor agonist call,[1],inactive
same,odorant receptor agonist call,[2],inactive
same,odorant receptor agonist call,[3],inactive
same,odorant receptor agonist call,[4],inactive
same,odorant receptor agonist call,[5],inactive
same,odorant receptor agonist call,[6],inactive
same,odorant receptor agonist call,[7],inactive
same,odorant receptor agonist call,[8],inactive
same,odorant receptor agonist call,[9],inactive
same,odorant receptor agonist call,[10],inactive
same,odorant receptor agonist call,[11],inactive
same,odorant receptor agonist call,[12],inactive
same,odorant receptor agonist call,[13],inactive
same,odorant receptor agonist call,[14],inactive
same,odorant receptor agonist call,[15],inactive
same,odorant receptor agonist call,[16],inactive
same,odorant receptor agonist call,[17],inactive
CC(=O)OCc1ccccc1,odorant receptor agonist call,[3],inactive
CCCC(=O)C(C)=O,odorant receptor agonist call,[3],inactive
CCCCC(=O)CC,odorant receptor agonist call,[3],inactive
CCCCC(S)C(C)CO (stereo unspecified),odorant receptor agonist call,[1],inactive
same,odorant receptor agonist call,[2],inactive
same,odorant receptor agonist call,[3],inactive
same,odorant receptor agonist call,[4],inactive
same,odorant receptor agonist call,[5],inactive
same,odorant receptor agonist call,[6],inactive
same,odorant receptor agonist call,[18],active
same,odorant receptor agonist call,[7],inactive
same,odorant receptor agonist call,[8],inactive
same,odorant receptor agonist call,[19],inactive
same,odorant receptor agonist call,[9],active
same,odorant receptor agonist call,[10],inactive
same,odorant receptor agonist call,[11],inactive
same,odorant receptor agonist call,[12],inactive
same,odorant receptor agonist call,[13],inactive
same,odorant receptor agonist call,[15],inactive
same,odorant receptor agonist call,[16],inactive
same,odorant receptor agonist call,[20],inactive
same,odorant receptor agonist call,[17],inactive
CC1=NC(C)C(C)S1 (stereo unspecified),odorant receptor agonist call,[1],inactive
same,odorant receptor agonist call,[2],inactive
same,odorant receptor agonist call,[3],inactive
same,odorant receptor agonist call,[4],inactive
same,odorant receptor agonist call,[5],inactive
same,odorant receptor agonist call,[6],inactive
same,odorant receptor agonist call,[7],inactive
same,odorant receptor agonist call,[8],inactive
same,odorant receptor agonist call,[9],inactive
same,odorant receptor agonist call,[10],inactive
same,odorant receptor agonist call,[11],inactive
same,odorant receptor agonist call,[12],inactive
same,odorant receptor agonist call,[13],inactive
same,odorant receptor agonist call,[14],inactive
same,odorant receptor agonist call,[15],inactive
same,odorant receptor agonist call,[16],inactive
same,odorant receptor agonist call,[17],inactive

# Source: the M2OR odorant receptor database
